# 5HT1E ag – agonists of human 5-HT1E serotonin receptor; CHO 5-HT1E Ga15 NFAT-bla reporter, FRET; 0% DMSO wells, 100% control agonist wells; activation, % at 6 µM; 65,000 tested, 0.69% active; AID 574;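 active means activation above a set limit, the screen-wide mean activation plus 3 SD, cut at about 8.5% in these data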;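 further: 100% = positive control agonist at 1 µM giving full maximal response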
# 5HT1a antag – antagonists of human 5-HT1a serotonin receptor | P08908 | CHO 5-HT1a Ga15 NFAT-bla reporter, antagonist mode | inhibition, % at 10 µM | 62,000 tested, 0.68% active | AID 612;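 active means inhibition above the mean of all tested compounds plus 3 SD, cut at about 43% in these data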;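 further: receptor stimulated by 5-CT agonist at 100 nM near EC80; beta-lactamase reporter measured by ratiometric fluorescence of a cleavable substrate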
# Target sequence (P08908 whole entry, looked up): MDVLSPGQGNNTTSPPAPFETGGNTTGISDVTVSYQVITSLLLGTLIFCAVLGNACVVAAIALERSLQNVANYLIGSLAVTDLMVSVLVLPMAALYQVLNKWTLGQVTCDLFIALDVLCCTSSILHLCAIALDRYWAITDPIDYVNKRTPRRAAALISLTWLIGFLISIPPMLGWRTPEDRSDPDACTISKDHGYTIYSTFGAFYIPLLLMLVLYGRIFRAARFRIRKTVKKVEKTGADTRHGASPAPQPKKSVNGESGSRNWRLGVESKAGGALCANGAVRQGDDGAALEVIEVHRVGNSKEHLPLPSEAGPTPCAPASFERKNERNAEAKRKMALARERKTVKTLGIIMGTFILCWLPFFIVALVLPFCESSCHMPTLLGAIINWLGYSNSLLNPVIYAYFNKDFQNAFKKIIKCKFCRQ
# E coli RNAP – inhibitors of Escherichia coli RNA polymerase. P0A8V2. E. coli RNA polymerase, fluorescence transcription assay. inhibition, %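 (tested at 10 µM)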. 62,000 tested, 0.2% active. AID 559; in the data active means inhibition above about 20%;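 further: 0% = enzyme without compound and 100% = no enzyme blank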
# HTR1E antagonist – 5-HT1E (human) receptor antagonism; P28566; CHO 5-HT1E Ga15 NFAT-bla reporter, FRET, antagonist; AID 571; 65,000 tested, 0.99% active; inhibition, % at 6 µM;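 active means inhibition above a set limit, the mean inhibition across every tested compound plus 3 SD, cut at about 29% in these data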;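 further: signal is the 460 over 535 nm emission ratio of beta-lactamase substrate; 0% = agonist plus DMSO wells and 100% = wells without agonist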
# S1P3 agonist – agonists of human S1P3 receptor | activation, % at 4.5 µM | Q99500 | 60,000 tested, 0.1% active | S1P3 NFAT-BLA reporter cells, agonism, FRET ratio; relative to 1 µM S1P, basal subtracted;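 active means activation above the screen-wide mean plus 3 SD, cut at about 4.5% in these data, passing the limit was not always enough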
#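 Benchmarks: high control 1 µM S1P / System: stable CHO line with human S1P3, Gα16, NFAT-BLA reporter / Dosing: single compound concentration, 4.5 µM final / Timing: 4 h compound at 37 °C, 2 h substrate at RT / Measured by: FRET β-lactamase substrate fluorescence, excitation 405 nm, 460/535 nm emission ratio, background-subtracted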
# 5HT1a ag – agonists of human 5-HT1a serotonin receptor | 65,000 tested, 0.56% active | AID 567 | CHO 5-HT1a Ga15 NFAT-bla reporter, FRET ratio; 0% basal, 100% maximal reference agonist | activation, % at 10 µM | P08908;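 active means activation above the screen-wide mean activation plus 3 SD, cut at about 19% in these data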;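 further: 0% = DMSO wells and 100% = 5-CT at EC100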
# * = called active by the depositor; x = no result shown. Rows were chosen to be rich in hits. Some 2.6% of all compounds tested hit in one or more screens of this group.
SMILES,5HT1E ag,5HT1a antag,E coli RNAP,HTR1E antagonist,S1P3 agonist,5HT1a ag
CC1(C)CC(=O)C(C=Nc2ccc3cn[nH]c3c2)=C(O)C1,-0.5,35.7,6.1,39.8*,-2.2,-2.8
CN(C)c1ccc(CNC(=O)CN(C)S(=O)(=O)c2cccc3cccnc23)cc1,-0.2,-2.0,5.2,0.2,-0.7,2.6
COc1ccc(N2CCN(C(c3ccccc3OC)c3nnnn3C3CCCC3)CC2)cc1 (centres undefined),-0.4,28.9,-0.2,-1.0,-1.5,-5.2
CCSCCOC(=O)C1=C(C)NC(=O)NC1c1ccc2c(c1)OCO2 (centres undefined),0.7,-7.2,2.6,21.3,-0.6,199.9*
CCOc1ccccc1-c1nnc(SCC(=O)NC2CC3CCC2C3)n1CC (centres undefined),10.9*,1.6,0.6,-1.1,-1.0,-4.8
CC(C)=CCC(C)(C)CNC(=O)NC1CCCCC1,-1.1,x,7.0,99.1*,-2.2,-2.4
CCn1c(SCC(=O)N2c3ccccc3Sc3ccccc32)nc2c1c(=O)n(C)c(=O)n2C,-0.5,-2.7,-3.8,6.4,-0.1,-1.3
O=c1cc(CN2CCN(C/C=C/c3ccccc3)CC2)c2cc(O)ccc2o1,0.4,44.0*,6.5,16.4,-1.1,0.2
CCCn1nc(NC(=O)c2cccs2)c2cc3cc(OC)ccc3nc21,1.9,-15.6,0.5,18.1,1.1,6.3
COc1ccc(S(=O)(=O)N2CCN(c3ccc4nnc(-c5ccc(F)cc5)n4n3)CC2)cc1,4.7,-24.4,1.3,-8.9,-2.6,3.1
COc1nc(Nc2ccc(C(C)=O)cc2)nc(OC)n1,-0.4,-11.7,36.0*,-7.0,-0.6,-3.0
Cc1ccc(C(=O)CSc2nnc(COc3cccc4cccnc34)o2)cc1,0.1,-2.8,x,9.7,-1.2,-1.6
Cc1ccc(C(c2nnnn2C(C)(C)C)N(Cc2ccco2)Cc2cccs2)cc1 (centres undefined),0.2,50.8*,1.7,-0.4,-1.9,-1.6
CCn1ncc(C2=NOC(C(=O)NCc3ccc(OC)cc3)C2)c1C (centres undefined),-1.2,3.0,-0.4,-9.1,-0.9,-0.3
Cn1c(Cn2c(=O)sc3ccccc32)nnc1SCC(=O)Nc1ccccc1,0.0,4.1,8.6,-2.4,-0.4,-3.1
Cc1ccc(C)c(OCCCC(=O)Nc2ccc(N3CCOCC3)cc2)c1,0.6,-4.8,8.4,-13.4,-0.6,26.0*
COc1ccccc1N1CCN(C2=CC(=O)CCC2)CC1,32.5*,18.3,2.2,0.5,x,5.9
CC1C(=NO)C(C)C(c2ccc(N(C)C)cc2)NC1c1ccc(N(C)C)cc1 (centres undefined),-1.5,13.7,4.0,-6.4,-0.9,-0.5
COc1cccc(NC(=O)N2CCN(c3cccc(C)c3C)CC2)c1,30.0*,0.2,2.0,-1.2,-0.8,-1.6
O=C(CCn1c(=O)sc2ccccc21)NCc1ccccc1,0.7,-12.8,-1.2,-0.2,-0.1,-0.2
O=C(NCc1cn2ccccc2n1)c1ccccc1,-0.2,9.0,1.6,-9.3,-1.0,-3.2
Cc1cc(C)n(-c2nc(NCC(C)O)c3c4c(sc3n2)CCCC4)n1 (centres undefined),1.2,-3.4,-4.5,-5.7,29.4*,1.9
Cc1ccc(CN(C)C(=O)c2ccccc2Oc2ccccc2)o1,-0.8,34.4,4.5,-5.4,0.0,-1.2
COc1ccc(N2CCN(S(=O)(=O)c3cccs3)CC2)cc1,0.2,-3.1,5.6,1.7,-0.3,26.2*
O=C(Nc1nc(-c2ccc(S(=O)(=O)N3CCCC3)cc2)cs1)c1cccs1,0.0,3.4,8.1,-6.8,-1.4,1.2
SMILES,5HT1E ag,5HT1a antag,E coli RNAP,HTR1E antagonist,S1P3 agonist,5HT1a ag
Cc1c(C(=O)c2no[n+]([O-])c2C(=O)c2cnn(C)c2C)cnn1C,-1.1,45.6*,10.9,9.7,0.5,-0.7
CCOC(=O)N1CCN(C(=O)c2ccc3nc4ccc(Cl)cc4c(=O)n3c2)CC1,0.0,-7.7,-2.6,0.8,x,1.6
COc1ccccc1NC(=O)C1CC(=O)N(c2ccc(F)cc2)C1 (centres undefined),2.9,-2.5,-14.7,3.3,1.0,-2.0
FC(F)(F)c1cc(-c2ccccc2)nc(N2CCCCCC2)n1,-0.3,-11.4,3.9,-1.1,0.2,1.0
NC(=O)C1CCN(C(=O)c2cc3ccccn3n2)CC1,1.4,-0.6,-3.7,-8.6,-0.1,-4.4
OC(COC1CCCCC1)CN1CCN(c2ccccc2)CC1 (centres undefined),0.9,45.3*,2.7,-0.2,-0.3,7.3
O=C(c1ccco1)N1CCN(C(=O)C2CCCN(S(=O)(=O)Cc3ccccc3)C2)CC1 (centres undefined),-1.0,11.2,5.2,7.3,x,69.5*
CCOC(=O)C1=C(O)C(Nc2nccs2)(C(F)(F)F)N=C1C (centres undefined),-0.8,5.8,-0.9,1.7,-0.6,-2.0
COc1ccc(Cn2nnnc2C(c2ccc(N(C)C)cc2)N2CCC(C)CC2)cc1 (centres undefined),1.4,43.5*,9.8,9.9,-0.9,2.6
CC1Cc2ccccc2N1C(=O)c1cc2c(=O)n3ccccc3nc2n1C (centres undefined),0.5,-13.6,1.4,38.8*,-0.3,2.5
COc1ccc(C(=O)c2no[n+]([O-])c2C(=O)c2ccc(OC)cc2)cc1,0.0,-2.0,9.3,-3.7,-0.3,0.8
CCOc1ccc(-c2noc(-c3ccncc3)n2)cc1OCC,0.1,-4.3,6.9,-10.1,17.0*,0.4
COC1=CC(=O)OC12CCCCC2,-0.5,-14.5,2.0,5.4,-0.9,-3.2
Cc1nc(NCc2ccco2)c(C#N)c2c1COC(C)(C)C2,-1.4,0.8,0.2,0.4,-0.5,-1.2
COc1cccc(C(=O)CSc2nnc(COc3cccc4cccnc34)o2)c1,-1.7,5.8,-10.7,12.2,-1.3,46.5*
Cc1ccc(C(=O)CSc2nnc(COc3cccc(C)c3)o2)cc1,-1.3,7.3,7.3,1.1,-0.3,-3.0
CCCCn1nc(NC(=O)c2cccs2)c2cc3cc(OC)ccc3nc21,4.5,0.5,1.8,19.5,1.2,21.8*
COc1ccc(-c2noc(CCC(=O)N(C)c3cccc(C)c3)n2)cc1,-0.4,1.3,4.9,-4.6,x,-0.2
CCS(=O)(=O)N1CCN(Cc2ccccc2OC)CC1,8.5,-13.8,6.6,-1.5,0.4,-2.6
COc1cc2c(cc1OC)CN(Cc1cccs1)CC2,13.2*,3.6,-0.5,-0.2,-0.5,-2.0
COc1ccc(C(c2c(O)ccc3ccccc23)N2CCOCC2)c(OC)c1 (centres undefined),-0.8,106.7*,1.7,16.3,-1.5,-6.7

# Assay outcomes: PubChem, several laboratories
